ChEMBL document CHEMBL4513216, “Probing the Open Global Health Chemical Diversity Library for Multistage-Active Starting Points for Next-Generation Antimalarials” (ACS Infect Dis, 2020)

Test: Toxicity liver stage against HepG2, at 10uM
Assay type: cell-based
Set-up: test concentration 10 uM, cell line HepG2-A16-CD81EGFP
Details: human, HepG2-A16-CD81EGFP cells; read-out: INHIBITION
How it was run: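 Uninfected HepG2-A16-CD81EGFP cells, 3 × 10^3 per well, 1536-well, plated on prespotted compound at 10 μM final, parasite-free screening media added to match infected plates; puromycin 10 μM positive, DMSO 0.5% negative; run in parallel with 48 h PbLuc assay at 37 °C, 5% CO2; viability by CellTiter-Glo luminescence, normalized to controls.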

Row | Compound | cytotoxicity at 10 µM
1 | CC(=O)N1CC2(CCCC2)c2ccccc21 | 0.83%
2 | COc1ccc(-c2cnc3c(c2)CN(C2CC2)C(=O)CCN3)cc1 | 4.09%
3 | CCN1CC(C)(C)CN(C(=O)CCc2ccccc2)CC1=O | 0.305%
4 | O=C(COc1ccccc1F)NCCC(O)c1ccco1 (stereo unspecified) | -4.18%
5 | O=C(Nc1ccc2c(c1)OCO2)N1CCN(CCn2ccnc2)CC1 | -14.2%
6 | CC(=O)NCc1noc2c1CN(Cc1cccs1)CC2 | -5.18%
7 | COc1cccc(N2CC3(CCN(c4ccc(C)nn4)C3)CC2=O)c1 (stereo unspecified) | 6.62%
8 | CCN(C)c1ncnc2c1CCN(C(=O)N1CCOCC1)CC2 | 0.223%
9 | Cc1cc(C(=O)N2C[C@@H]3COC[C@]3(c3nnc(C)o3)C2)on1 | -0.505%
10 | CC1=Nc2c(c(=O)[nH]n2C(C)C)C(c2ccccc2)S1 (stereo unspecified) | 5.53%
11 | COc1ccc2nnc(CCCC(=O)NCCC3=CCCCC3)n2n1 | 2.73%
12 | CCc1ccc(NC(=O)c2cnc(N3CCN(C)CC3)nc2C)cc1 | -15%
13 | O=C1CC(c2ccco2)c2sc(C(=O)O)c(-c3ccccc3)c2N1 (stereo unspecified) | 19.1%
14 | COCc1cncc2c1CCN(C(=O)c1ccc(C)o1)C2 | 0.388%
15 | CC(C)NC(=O)[C@@H]1CCO[C@@H]2CCN(c3ncccn3)C[C@H]21 | -7.6%
16 | COCCNC(=O)[C@@H]1CC[C@@H]2[C@@H](CCN2Cc2cnn(C)c2)O1 | -12.2%
17 | O=C(c1ccncc1F)N1CCN(CC2CC2)c2ncccc2C1 | 6.48%
18 | Cc1nn(C)cc1S(=O)(=O)N[C@@H]1CCC[C@@H](n2ccnc2)[C@@H]1O | 0.651%
19 | CN1CCCCC1c1cncc(N2CCC(O)CC2)n1 (stereo unspecified) | 2.54%
20 | O=C(CC(SC1CCCCC1)C(=O)O)c1ccc(Cl)cc1 (stereo unspecified) | 3.16%
21 | CC(C)Cc1noc(CNc2ccccc2CC(=O)N(C)C)n1 | 0.489%
22 | CCCC(C)(C)NC(=O)CCN1CCOC1=O | -8.94%
23 | NC(=O)c1ccc(NC2CCOC3(CCCC3)C2)nn1 (stereo unspecified) | -3.13%

Row | Compound | cytotoxicity at 10 µM
24 | COC(=O)c1cc(CN2CCC(c3noc(C)n3)CC2)c(C)s1 | -7.12%
25 | CNS(=O)(=O)c1ccccc1N1CCN(C(=O)NC(C)C)CC1 | 9.44%
26 | COc1c(NS(=O)(=O)c2cc(C)ccc2C)c(C)nn1C | 0.259%
27 | Cc1cc(CN2CCN(C(=O)c3ccc(=O)n(C)c3)CC2)no1 | -8.07%
28 | COC(=O)COc1nc(C(C)C)no1 | -6.22%
29 | COc1cc(NC(=O)NC2CCCC2)ccc1N1CCOC1=O | -7.09%
30 | CN(Cc1ccsc1)C(=O)c1cc(S(=O)(=O)N(C)C)ccc1Cl | 15%
31 | CCC(=O)NCC(=O)NCC(C)(C)c1cccc(Br)c1 | -2.32%
32 | Cc1nn(C(C)C)c(C)c1NC(=O)c1cccnc1 | -1.57%
33 | Cc1nc(C)n(CC2CN(CCCc3ccccc3)CCO2)n1 (stereo unspecified) | 2.89%
34 | O=C(c1ccc(-n2ccnc2)nn1)N1CCCC1CCc1ccccc1 (stereo unspecified) | 8.57%
35 | CCc1nnc2ccc(NCC3(N4CCCCC4)CCOCC3)nn12 | -8.39%
36 | CC1C(=O)Nc2cccnc2N1S(=O)(=O)c1ccc(C#N)c(Cl)c1 (stereo unspecified) | -6.75%
37 | CN1CCCN(C(=O)c2cccn2-c2ccc3c(c2)OCCO3)CC1 | 1.03%
38 | CC(c1nc(C(C)(C)C)no1)S(=O)(=O)CC(=O)N(C)C (stereo unspecified) | -0.0515%
39 | CN(C)C(=O)C1CN(Cc2ccc(C#N)cc2)c2ccccc2O1 (stereo unspecified) | 6.47%
40 | O=C(Cc1cccs1)NC1(C(=O)NCC2CC2)CCCC1 | 4.19%
41 | COc1c(C)cnc(CN(C)C2CCN(C3CCOCC3)CC2)c1C | -17.7%
42 | Cc1cccc(OCc2nnc(SCC3CCCN(C)C3)o2)c1 (stereo unspecified) | -2.8%
43 | CNS(=O)(=O)c1ccc(C(=O)NC2CCOc3ccccc32)o1 (stereo unspecified) | -9.26%
44 | Cc1cccc(OCCC(=O)N(C)CCNS(C)(=O)=O)c1C | 3.35%
45 | CS(=O)(=O)NCc1cc(-c2cc(F)cc(F)c2)nc(N2CCCC2)n1 | -1.53%
46 | Cc1cc(C2CCCN2C(=O)CN2CC3(CCNCC3)OC2=O)on1 (stereo unspecified) | 16.4%

Row | Compound | cytotoxicity at 10 µM
47 | CCC[C@H]1CN(S(=O)(=O)c2ccc(Cl)cc2)C[C@@H]1NC(C)=O | -12.4%
48 | CCn1nc(CC(C)C)cc1C(=O)NCCS(=O)(=O)N(C)C | 11.2%
49 | CC(C)(C)c1ccn(C2(C(=O)O)CCN(c3ncccc3C#N)CC2)n1 | -7.6%
50 | CS(=O)(=O)N1CCC(c2nccn2Cc2ccccn2)CC1 | -14.6%
51 | Cc1nn(C)c(C)c1CN1CCCC(c2ccc(C(=O)O)cc2)C1 (stereo unspecified) | -8.82%
52 | c1ccc(CCN2CCN(C3CCOC4(CCOCC4)C3)CC2)nc1 (stereo unspecified) | 2.1%
53 | O=C(c1ncc[nH]1)N1CCC(n2cc(-c3ccccn3)nn2)CC1 | 4.95%
54 | CC(C)c1nccc(CN(C)Cc2cccc(-n3cccn3)c2)n1 | -2.44%
55 | CC(C)[C@@H]1CN(C(=O)CN(C)Cc2ccc(F)cc2)C[C@H]1C(=O)O | 1.74%
56 | CS(=O)(=O)Cc1nc(CCc2ccccc2)nn1-c1ccccn1 | 3.36%
57 | CCCN(CC)Cc1ccc(C(=O)NCC2COCCO2)c(=O)[nH]1 (stereo unspecified) | 4.78%
58 | Cc1nonc1OCCNc1ncnc2sc3c(c12)CCNC3 | -1.69%
59 | Cc1n[nH]c(CCC(=O)N2CCOC(Cc3ccccc3)C2)c1C (stereo unspecified) | -44.1%
60 | CCc1cnc(N)nc1NCCCN1CCCCC1CO (stereo unspecified) | -0.0414%
61 | COCCn1ccnc1C1CCN(C(=O)CSc2nnc(C)s2)CC1 | 5.4%
62 | Cc1ccc2[nH]c(C(=O)NCCCn3ccnn3)c(C)c2c1 | 5.36%
63 | COc1cc(F)ccc1-c1ncccc1NC(=O)C(C)C | 1.23%
64 | Cc1n[nH]c(C)c1-c1cc(-c2ccc[nH]2)nc(N)c1C#N | 12.4%
65 | Cc1nn(C)cc1CNC(=O)c1cn(CCC2CCCCN2)nn1 (stereo unspecified) | -6.15%
66 | Cc1cc(C[C@@H]2COC[C@@H]2NC(=O)CN2CCCC2)on1 | -30.2%
67 | COCc1cc(NCc2cc(F)ccc2F)n2nccc2n1 | -2.32%
68 | CC(C)c1nc2c(n1C)CCN(Cc1nc(-c3ccco3)no1)C2 | -0.403%
69 | CC(NC(=O)CCCC(=O)c1cccs1)c1nnc2n1CCC2 (stereo unspecified) | -10.2%

Row | Compound | cytotoxicity at 10 µM
70 | Cc1cnn(CCNCc2nc(CNC(=O)c3ccccc3)no2)c1 | -5.92%
71 | CC(C)c1nc2c(n1C)CCN(Cc1cccc(OCC(N)=O)c1)C2 | -7.24%
72 | CCn1cc(CN2CCCN(C(=O)c3sc(C)nc3C)CC2)cn1 | -14.4%
73 | Cc1ccc(-c2nc(CNCC3CN(C)CCO3)co2)c(C)c1 (stereo unspecified) | -16.4%
74 | CCc1ccc(CNC(=O)N2CCN(Cc3cc(C)on3)CC2)s1 | -7.03%
75 | CCc1[nH]ncc1C(=O)N1CCCC(n2ccnc2C)C1 (stereo unspecified) | -10.5%
76 | CN(Cc1nnc(C2CC2)n1C)C1CCN(CCc2cnn(C)c2)C1 (stereo unspecified) | -4.02%
77 | COc1ccc(CC(=O)N2CCCC(n3cc(C)cn3)C2)c(OC)c1 (stereo unspecified) | -8.66%
78 | Cc1nc(CC(=O)N2CCCCC2Cn2cccn2)cs1 (stereo unspecified) | -1.55%
79 | CC(NC(=O)N(C)CCOc1ccccc1F)c1nncn1C (stereo unspecified) | -9.92%
80 | Cc1nccc(C(=O)N2CCCC2c2c(C)nn(C)c2C)n1 (stereo unspecified) | -2.42%
81 | Cc1ccccc1CNC(C)c1ccc(OCC(=O)NC2CC2)cc1 (stereo unspecified) | -6.97%
82 | Cc1cc(C)n(C2CN(CC(=O)NC3CCS(=O)(=O)C3)C2)n1 (stereo unspecified) | -9.41%
83 | Cc1nn(C)c(C)c1C1CCCN1CC(=O)NCc1ccco1 (stereo unspecified) | -12.4%
84 | O=C(COCCc1ccccc1)N1CCCC(n2cncn2)C1 (stereo unspecified) | -27.8%
85 | CN(Cc1ccccn1)C1CCCN(c2cccnn2)C1 (stereo unspecified) | -13.4%
86 | COc1cc(C(=O)N2CCCC(CNS(C)(=O)=O)C2)ccc1C (stereo unspecified) | -21.6%
87 | Cc1nn(C)c(C)c1CC(=O)N1CCCC(n2cccn2)C1 (stereo unspecified) | -13.7%
88 | Cc1noc(C2CCN(C(=O)c3ccc(N(C)C)nc3)CC2)n1 | -5.95%
89 | Cc1noc(C2CCN(C(=O)CN(C)c3ccc(Cl)cn3)CC2)n1 | -6.98%
90 | CC(Cn1ccnc1)NC(=O)NCCNC(=O)C(C)C (stereo unspecified) | -3.51%
91 | N#Cc1cn(C2CC2)c(=O)n(CC(O)c2ccc(OC(F)F)cc2)c1=O (stereo unspecified) | -2.22%
92 | CS(=O)(=O)N1CCCCCC1C1CCN(c2ncccn2)CC1 (stereo unspecified) | -7.98%

Row | Compound | cytotoxicity at 10 µM
93 | CC(NC(=O)N1CCCN(Cc2cccs2)CC1)c1cccnc1 (stereo unspecified) | -8.83%
94 | Cc1csc(C2CCCN(C(=O)c3cc(Cl)c[nH]3)C2)n1 (stereo unspecified) | -8.21%
95 | c1ccc(CCNC2CCc3ncnn3C2)nc1 (stereo unspecified) | -4.03%
96 | CC1(C(=O)N2CCOCC2)CNCCO1 (stereo unspecified) | 1.2%
97 | Cc1ncc2c(n1)C1(CCN(C(=O)C3CC3)CC1)OCC2 | 6.02%
98 | Cc1ccc(CN(Cc2ccncc2)C2CC(C)(C)NC(C)(C)C2)o1 | -12.3%
99 | COCCC(=O)N1CCN(CC(C)C)c2nc(C)ccc2C1 | 11.3%
100 | CC(C)NC(=O)[C@H]1C[C@@H]2[C@@H](C1)OCCN2Cc1ccco1 | 4.08%
101 | N#Cc1ccc(C(=O)N2CCn3c(Cn4cccn4)cnc3C2)cc1 | 3.09%
102 | Cn1cc(CN2C[C@@H]3CN(Cc4ccoc4)CCO[C@@H]3C2)cn1 | 6.97%
103 | O=C1C(NCc2ccc3c(c2)CCO3)CCN1Cc1ccccc1 (stereo unspecified) | 6.39%
104 | Fc1ccc(CN2CCOCC3(CCN(Cc4nccs4)C3)C2)cc1 (stereo unspecified) | 4.23%
105 | CCCS(=O)(=O)N1C[C@@H]2COC[C@]2(CN2CCOCC2)C1 | 1.86%
106 | O=C1CC[C@H]2[C@H](CCN2C(=O)C2CCOCC2)N1Cc1ccncc1 | -2.7%
107 | CN(C)CC(=O)N1CCc2ncnc(-c3cncnc3)c2CC1 | -2.42%
108 | O=C(N1CCCO1)[C@]12COC[C@H]1CN(Cc1nccs1)C2 | 9.31%
109 | Cc1ncc2c(c1C(=O)O)CCN(c1ncc(F)cn1)C2 | -2.19%
110 | COC(=O)c1cc(OCC2CCC2)cc(C(=O)NC2CCC(O)CC2)c1 (stereo unspecified) | -14.2%
111 | CNc1nc(C(=O)N2C[C@@H]3CC[C@H]2CN(S(C)(=O)=O)C3)cs1 | 0.977%
